In brackets after ≈: the same amount, converted by molar mass.
Columns and labels:
Assay type in all cases: cell-based
[1] = system: Klebsiella aerogenes (NCIM-2098); assay: MIC, broth microdilution; conditions: NCIM2098, read-out: Minimum inhibitory concentration (MIC), KA
Outline: (§1)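 Antibacterial MICs by CLSI broth microdilution in Mueller-Hinton broth. Test compounds and standard drugs are serially diluted two-fold from 512 to 0.25. The bacterial broth culture is grown 2-6 h to a 0.5 McFarland turbidity, then adjusted with sterile solution to the final inoculum.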

[2] = system: Streptococcus pneumonia (ATCC 49619); assay: Agar disk diffusion, inhibition zone; conditions: 100 µg/8 mm disc, triplicate, mean ± SD
[3] = system: Escherichia coli (ATCC 8739); assay: Agar disk diffusion, inhibition zone; conditions: 100 µg/8 mm disc, triplicate, mean ± SD
Outline: (§2)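 Agar disk diffusion on Mueller-Hinton agar plates seeded with a standard bacterial suspension. Test compound stock in DMSO, diluted with distilled water; 8 mm sterile filter-paper discs soaked in the solution. Ampicillin was the reference. Plates incubated at 35 °C for 24 h, in triplicate. Read-out is the average inhibition-zone diameter (mm) around each disc.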

[4] = system: Cryptococcus neoformans (ATCC 9011); assay: MIC, broth microdilution; conditions: ATCC9011, read-out: Minimum inhibitory concentration (MIC), CN
Outline: (§3)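 Antifungal MICs by CLSI broth microdilution in Sabouraud liquid medium. Test compounds and standard drugs are serially diluted two-fold from 512 to 0.25. The fungal broth culture is grown 24 h at 35 °C to a 0.5 McFarland turbidity, then adjusted with sterile solution to the final inoculum.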

[5] = system: Staphylococcus aureus (ATCC 29213); assay: Agar disk diffusion, inhibition zone; conditions: 100 µg/8 mm disc, triplicate, mean ± SD
Outline: as §2

[6] = system: Klebsiella aerogenes (NCIM-2098); assay: Agar disk diffusion, inhibition zone; conditions: 100 µg/8 mm disc, triplicate, mean ± SD
[7] = system: Escherichia coli (ATCC 8739); assay: MIC, broth microdilution; conditions: ATCC8739, read-out: Minimum inhibitory concentration (MIC), EC
Outline: (§4)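 Broth microdilution per CLSI in Mueller-Hinton broth, using two-fold serial dilutions of test compound and reference drugs from 512 to 0.25. Bacterial broth cultures were grown 2-6 h to 0.5 McFarland turbidity, then diluted with sterile solution to the final inoculum. MIC is reported in µg/mL.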

[8] = system: Bacillus cereus (NCIM-2458); assay: Agar disk diffusion, inhibition zone; conditions: 100 µg/8 mm disc, triplicate, mean ± SD
[9] = system: Bacillus cereus (NCIM-2458); assay: MIC, broth microdilution; conditions: NCIM2458, read-out: Minimum inhibitory concentration (MIC), BC
Outline: as §4

[10] = system: Aspergillus fumigatus (NCIM 2081); assay: MIC, broth microdilution; conditions: NCIM2081, read-out: Minimum inhibitory concentration (MIC), AF
Outline: as §3

[11] = system: Aspergillus niger (NCIM 2191); assay: MIC, broth microdilution; conditions: NCIM2191, read-out: Minimum inhibitory concentration (MIC), AN
Outline: as §3

[12] = system: Salmonella typhimurium (NCIM-2501); assay: Agar disk diffusion, inhibition zone; conditions: 100 µg/8 mm disc, triplicate, mean ± SD
[13] = system: Aspergillus niger (NCIM 2191); assay: Agar disk diffusion, inhibition zone; conditions: 100 µg/8 mm disc, triplicate, mean ± SD
Outline: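 For the fungal strain, discs soaked in test compound solution (DMSO stock diluted with distilled water) sat on seeded Mueller-Hinton agar. Clotrimazole was the reference. Incubation ran 48 h at 35 °C, in triplicate. Zone of growth inhibition recorded in mm as the mean diameter around each disc.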

[14] = system: Cryptococcus neoformans (ATCC 9011); assay: Agar disk diffusion, inhibition zone; conditions: 100 µg/8 mm disc, triplicate, mean ± SD
[15] = system: Aspergillus fumigatus (NCIM 2081); assay: Agar disk diffusion, inhibition zone; conditions: 100 µg/8 mm disc, triplicate, mean ± SD
[16] = system: Pseudomonas aeruginosa (MCCB 0035); assay: Agar disk diffusion, inhibition zone; conditions: 100 µg/8 mm disc, triplicate, mean ± SD
[17] = system: Lactobacillus casei (NCIM-2651); assay: Agar disk diffusion, inhibition zone; conditions: 100 µg/8 mm disc, triplicate, mean ± SD
[18] = system: Candida albicans (NCIM 2087); assay: MIC, broth microdilution; conditions: NCIM2087, read-out: Minimum inhibitory concentration (MIC), CA
Outline: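 CLSI broth microdilution in Sabouraud liquid medium, with test compound two-fold serially diluted from 512 to 0.25. Fungal broth culture grown 24 h at 35 °C to 0.5 McFarland turbidity, then adjusted with sterile solution to a final […] inoculum. MIC expressed in µg/mL.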

[19] = system: Candida albicans (NCIM 2087); assay: Agar disk diffusion, inhibition zone; conditions: 100 µg/8 mm disc, triplicate, mean ± SD
[20] = system: Staphylococcus aureus (ATCC 29213); assay: MIC, broth microdilution; conditions: ATCC29213, read-out: Minimum inhibitory concentration (MIC), SA
Outline: as §1

[21] = system: Pseudomonas aeruginosa (MCCB 0035); assay: MIC, broth microdilution; conditions: read-out: Minimum inhibitory concentration (MIC), PA
Outline: as §4

Structure (SMILES) | MIC [1] | Diameter of growth inhibition zone, SP [2] | Diameter of growth inhibition zone, EC [3] | MIC [4] | Diameter of growth inhibition zone, SA [5] | Diameter of growth inhibition zone, KA [6] | MIC [7] | Diameter of growth inhibition zone, BC [8] | MIC [9] | MIC [10] | MIC [11] | Diameter of growth inhibition zone, ST [12] | Diameter of growth inhibition zone, AN [13] | Diameter of growth inhibition zone, CN [14] | Diameter of growth inhibition zone, AF [15] | Diameter of growth inhibition zone, PA [16] | Diameter of growth inhibition zone, LC [17] | MIC [18] | MIC [20] | MIC [21] | further results
Cc1ccc(C2SCC(=O)N2S(=O)(=O)c2ccc(C)cc2)cc1 (stereo not shown) [5t, 2-(4-Methylphenyl)-3-[(4-methylphenyl)sulfonyl]-1,3-thiazolidin-4-one] | > 256 µg/mL | 07 ± 0.7 mm | 12 ± 1.2 mm | > 256 µg/mL | 12 ± 1.9 mm | 07 ± 0.6 mm | 64 µg/mL (≈ 184 µM) | 07 ± 0.84 mm | > 256 µg/mL | 64 µg/mL (≈ 184 µM) | 128 µg/mL (≈ 368 µM) | 07 ± 0.7 mm | 9.5 ± 0.9 mm | 10 ± 0.9 mm | 09 ± 1.5 mm | 11 ± 0.65 mm | 08 ± 0.5 mm | 128 µg/mL (≈ 368 µM) | 64 µg/mL (≈ 184 µM) | 128 µg/mL (≈ 368 µM) | Diameter of growth inhibition zone, CA [19]: 9.8 ± 0.23 mm
Cc1ccc(S(=O)(=O)N2C(=O)CSC2c2ccccc2C)cc1 (stereo not shown) [5r, 2-(2-Methylphenyl)-3-[(4-methylphenyl)sulfonyl]-1,3-thiazolidin-4-one] | 128 µg/mL (≈ 368 µM) | 08 ± 0.8 mm | 15 ± 0.69 mm | 128 µg/mL (≈ 368 µM) | 14 ± 1.1 mm | 08 ± 0.3 mm | 64 µg/mL (≈ 184 µM) | 08 ± 0.4 mm | 128 µg/mL (≈ 368 µM) | 128 µg/mL (≈ 368 µM) | 64 µg/mL (≈ 184 µM) | 08 ± 0.6 mm | 9.8 ± 0.9 mm | 11 ± 0.7 mm | 9.6 ± 0.9 mm | 16 ± 1.9 mm | 10 ± 0.7 mm | 64 µg/mL (≈ 184 µM) | 64 µg/mL (≈ 184 µM) | 64 µg/mL (≈ 184 µM) | Diameter of growth inhibition zone, CA [19]: 10 ± 0.6 mm
Cc1ccc(S(=O)(=O)N2C(=O)CSC2c2cccc(F)c2)cc1 (stereo not shown) [5i, 2-(3-Fluorophenyl)-3-[(4-methylphenyl)sulfonyl]-1,3-thiazolidin-4-one] | 32 µg/mL (≈ 91.1 µM) | 12 ± 0.4 mm | 22.8 ± 0.63 mm | 16 µg/mL (≈ 45.5 µM) | 17 ± 0.53 mm | 12 ± 0.4 mm | 16 µg/mL (≈ 45.5 µM) | 14 ± 0.9 mm | 16 µg/mL (≈ 45.5 µM) | 8 µg/mL (≈ 22.8 µM) | 32 µg/mL (≈ 91.1 µM) | 10 ± 0.76 mm | 11 ± 0.9 mm | 14 ± 1.3 mm | 15 ± 0.6 mm | 18 ± 0.23 mm | 18 ± 1.62 mm | 16 µg/mL (≈ 45.5 µM) | 16 µg/mL (≈ 45.5 µM) | 32 µg/mL (≈ 91.1 µM) | Diameter of growth inhibition zone, CA [19]: 15 ± 0.32 mm
CC1(C)S[C@@H]2[C@H](NC(=O)[C@H](N)c3ccccc3)C(=O)N2[C@H]1C(=O)O [AA, Ampicillin, reference compound] | 8 µg/mL (≈ 22.9 µM) | 17 mm | 18 mm |  | 21 mm | 17 mm | 1 µg/mL (≈ 2.86 µM) | 19 mm | 4 µg/mL (≈ 11.4 µM) |  |  | 18 mm |  |  |  | 17 mm | 20 mm |  | 2 µg/mL (≈ 5.72 µM) | 4 µg/mL (≈ 11.4 µM) | 
